The record followed here is PubChem BioAssay AID652260 (The Scripps Research Institute Molecular Screening Center, 2013).

The whole screen tested about 3,500 compounds, of which about 1,000 (29%) were called active.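 The calls were made as follows: active = activation above its plate's cutoff, the mean activation of tested wells plus 3 SD (cut at about 7.9% in these data); inactive = the rest.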 Not all results are given here.

A short description of the assay: SMARCA2 (BRM) function activators, confirmation, cell-based, luminescence, triplicate (AID 652260). The following applies: MG213 cells, MMTV-luciferase with dexamethasone, overnight, at 9.1 µM, hits give high values, DMSO wells 0%, reference activator 100%, MG213 cells expressing E1A, Rb sequestered. Put shortly: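 Assay system: MG213 MMTV-luciferase reporter cells. Probe or stimulus: 0.1 µM dexamethasone stimulus. Compound: 9.1 µM single dose. Timing: compound exposure 24 h at 37 °C after 1-day dexamethasone priming. Signal: OneGlo luciferase luminescence after 15 min at room temperature. Read-out: normalized percent activation. Benchmarks: DMSO and reference activator wells. Repeats: three replicates.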
Turning to `CC1CCCCC1NC(=O)CN1CCC(O)(c2ccc3c(c2)OCO3)CC1` (stereo not drawn), the activation is -0.84% (inactive).
As to `Cc1ccnc(NC(=O)C2CCN(S(=O)(=O)c3c(C)c(C)cc(C)c3C)CC2)c1`, the activation was -0.54% (inactive).
For `O=C(Nc1cc(=O)[nH]c2ncnn12)c1ccccc1Cl`, the activation was 3.68% (inactive).
For `Cc1ccnc(Nc2nc3ccccc3s2)n1` the value was 10% (active).
On to `CCCCc1ccc(NC(=S)N2CCCC(CO)C2)cc1` (stereo not drawn), for which the activation is 6.12% (inactive).
For the compound `O=C(Nc1ccc2c(c1)CCC2)c1ccc(Br)s1`, the activation is 10.8% (active).
For `Fc1ccc(CNc2nc3ccccc3n3nnnc23)cc1` the value was 1.53% (inactive).
In the case of `CCNC(=S)N1CCN(c2ncccn2)CC1`, the activation is -2.06% (inactive).
The value for `CC(=O)c1cccc(-c2cnc3c(NC=O)cc(-c4ccc(N5CCN(C)CC5)cc4)cn23)c1` was 16.5% (active); that for `Cn1c2ccc(F)cc2c2nnc(NN)nc21` was -1.11% (inactive).
The value for `C/C(CC(=O)NC(C)(C)C)=N\NC(=O)c1ccco1` was 5.29% (inactive); that for `COc1ccc(/C=C/C(=O)Nc2ccc(C34CC5CC(CC(O)(C5)C3)C4)cc2)cc1OC` was 15.3% (active).
The value for `CC(C)(C)C(=O)CSc1nc2ccccc2o1` was 6.81% (inactive); that for `O=C(Nc1ccc(NC(=O)c2cccs2)cn1)c1ccco1` was 2.8% (inactive).
Take `COc1cccc(-c2nc3cc(C)ccc3o2)c1`: the activation is 7.4% (inactive).
For `O=C(c1cc(-c2ccc(O)cc2)on1)N1CCOCC1` the value was 7.73% (inactive); for `Cc1ccc(-c2c(C)n([O-])c3c([n+]2=O)CCC3)cc1`, 6.67% (inactive).
The value for `COc1ccc(C(=O)Nc2ccc3c(c2)OCO3)cc1OC` was 7.86% (active); that for `CC1(C(=O)NS(=O)(=O)C2CC2)CCCN(C(=O)CSc2ccccc2)C1` (stereo not drawn) was 1.21% (inactive).
Consider `CCc1ccc[n+](-c2nc([O-])sc2C=O)c1`, for which the activation was -1.34% (inactive).
As to `O=C(NCC1CCCO1)c1cc2c(s1)CCCC2` (stereo not drawn), the activation is 11% (active).
The value for `Cc1cc(C(=O)NNC(=S)Nc2ccccc2C)cs1` was 3.37% (inactive).
Regarding `CN(C)C(CNC(=O)c1ccc(OCc2cn3ccccc3n2)cc1)c1ccco1` (stereo not drawn), the activation was 2.21% (inactive).
For `O=c1c2c(nc3n1CCCCC3)sc1c(O)cccc12`, the activation is 15.2% (active).
As to `Cc1ccc(-c2nc3ccc(Cl)cn3c2Cc2ccccc2)cc1`, the activation is 3.06% (inactive).
In the case of `Cc1cc(C)c2nc(NC(=O)C3CCCO3)sc2c1` (stereo not drawn), the activation was 9.52% (active).
The value for `Cc1ccc(NC(=O)C(=O)NCc2ccco2)c(C)c1` was 0.78% (inactive); that for `O=C(Nc1cccc([N+](=O)[O-])c1)N1CCc2ccccc2C1` was 5.56% (inactive).
In the case of `COC(=O)c1ccc(NCc2cc(O)ccc2O)cc1`, the activation was 1.42% (inactive).
For `CC(=O)c1sc(N/N=C\c2ccc(C)cc2)nc1C` the value was 6.84% (inactive).
Consider `CCCn1c(=O)c2ccccc2n2c(SCC(=O)/C(C#N)=C(\C)N)nnc12`, for which the activation was 3.09% (inactive).
Turning to `CCc1ccc(NC2Nc3cc(C)nn3S2)cc1` (stereo not drawn), the activation was 8.74% (active).
`O=C(OCC(=O)c1cccs1)C1=COCCO1`: the activation is 8.33% (active).
Turning to `Cc1cc(=O)[nH]c(N/N=C/c2ccc3c(c2)OCCO3)n1`, the activation is 7.09% (inactive).
In the case of `CCOC(=O)c1c(C)[nH]c(C2=NNC(=NC(C)COC)SC2)c1C` (stereo not drawn), the activation is 10.6% (active).
In the case of `Cc1noc(C)c1/C=N/Nc1ccc2ccccc2n1`, the activation is 4.24% (inactive).
The value for `C=CC(=O)OCCOCCOCCOCCOC(=O)C=C` was 7.95% (active); that for `Cc1nnc(NC(=O)Cn2c(=O)sc3ccccc32)s1` was -3.31% (inactive).
`CC(C)C[C@H]1CNC(=O)C(=O)N1C[C@H]1CCCN1C[C@H](Cc1ccc(O)cc1)N1C[C@H](CC(C)C)N(CC2CCCCCC2)C(=O)C1=O`: the activation is -0.79% (inactive).
The value for `CCC(=O)Nc1ccc2nn(-c3ccc(F)cc3)nc2c1` was 11.7% (active); that for `COc1ccc(-c2csc(Cc3nc(O)cs3)n2)cc1` was -15.4% (inactive); that for `Cc1cc(O)c(NC(=O)c2ccc(C)c([N+](=O)[O-])c2)cc1C` was 5.6% (inactive).
Turning to `CCOC(=O)Nc1ccc(NC(=O)OCC)cc1`, the activation was -0.46% (inactive).
For the compound `Cn1sc(=O)c2cc(S(=O)(=O)NC3CC3)ccc21`, the activation was -1.88% (inactive).
The value for `COc1cccc(OCCOc2cccc(/C=N/n3cnnc3)c2)c1` was 3.85% (inactive); that for `COc1cccc(C(=O)Nc2cc3c(cc2Br)OCCCO3)c1` was 9.25% (active); that for `Cc1ccc(N/C=C/C(=O)c2ccccc2)cc1C` was 0.64% (inactive).
For `Cc1ccc(C(=O)Nc2nc3ccc(Cl)cc3s2)o1` the value was 3.69% (inactive); for `O=C(NC1CCCC1)C(=O)c1c[nH]c2ccccc12`, 4.82% (inactive).
For `Cc1ccc(O)c(CNc2nc3ccccc3n2C)c1` the value was 9.22% (active); for `COC(=O)c1ccc(/C=C2/C(=O)Oc3ccccc32)cc1`, -2.13% (inactive).
`Cc1c(NC(=O)CSc2cccc3cccnc23)c(=O)n(-c2ccccc2)n1C`: the activation is -8.3% (inactive).
Regarding `CC(=O)c1ccc(NC(=O)c2sc3nc4n(c(=O)c3c2C)CCCCC4)cc1`, the activation is -0.4% (inactive).
The value for `CCCn1nc(C(=O)Nc2ccc3nc(C)sc3c2)c2ccccc2c1=O` was -0.9% (inactive); that for `COc1ccc(C)cc1S(=O)(=O)N(CC(=O)Nc1cccc([N+](=O)[O-])c1)c1ccc(C)cc1` was 0.21% (inactive).
For `COc1ccc(NC(=O)c2sccc2SCC#N)cc1`, the activation is 0.37% (inactive).
With `CC(C)c1ccc(NC(=S)NC2CC3C=CC2C3)cc1` (stereo not drawn), the activation is 6.89% (inactive).
As to `Cc1ccc(C(=O)CSc2ccccc2C(=O)O)cc1`, the activation is 16.1% (active).
For `N#Cc1ccccc1NC(=O)c1cccc(COc2ccc(Cl)cc2Cl)c1` the value was 4.05% (inactive).
The value for `O=C1Cc2cc(S(=O)(=O)Nc3cccc(F)c3)ccc2N1` was 0.74% (inactive); that for `COc1ccc(S(=O)(=O)NC(C)C(=O)N2CCCCCC2)cc1` (stereo not drawn) was -2.64% (inactive).
Take `Cc1ccc(C(=O)NNC(=O)c2cccs2)cc1`: the activation is 1.93% (inactive).
Consider `Cc1cc(C)nc(Nc2n[nH]c(-c3ccccc3N)n2)n1`, for which the activation was 5.41% (inactive).
Turning to `COc1ccc2ccccc2c1CNCc1ccccn1`, the activation was 0.73% (inactive).
For `CCC1CCC/C1=N\NC(=O)c1ccc(Cl)cc1` (stereo not drawn) the value was 2.31% (inactive).
As to `CCCCCCOC(=O)NCC(O)c1ccccc1` (stereo not drawn), the activation is 12.4% (active).
In the case of `Cc1cc(C)n2nc(CNS(=O)(=O)c3c(F)c(F)c(F)c(F)c3F)nc2n1`, the activation is 19.1% (active).
In the case of `COCn1c(COc2ccccc2)nc2ccccc21`, the activation was 8.62% (active).
For `CN(C)c1nc(=Nc2cccc(Cl)c2)ss1` the value was -15.3% (inactive); for `CCCOc1ccc(-c2nc(N)n[nH]2)cc1`, 4.15% (inactive); for `O=C(c1cccs1)C1C(c2ccc(Br)cc2)NC(=S)NC1(O)C(F)(F)F` (stereo not drawn), 5.35% (inactive).
The value for `COc1ccccc1OCC(=O)O/N=C(\N)c1ccccn1` was 10.6% (active); that for `Cc1nc(-c2nnc(SCC(=O)Nc3cc(C(F)(F)F)cc(C(F)(F)F)c3)n2C)cs1` was -3.07% (inactive).
